Data from ChEMBL document CHEMBL4346672, “Antimicrobial and KPC/AmpC inhibitory activity of functionalized benzosiloxaboroles” (Eur J Med Chem, 2019).
In brackets after ≈: the same amount, converted by molar mass. Activity calls are given as the source filed them. The calls are words filed in the database; no cut-off is given here.

Legend:
[1] = system: Staphylococcus aureus; experiment: Antibacterial activity against Staphylococcus aureus ATCC 6538P assessed as diameter of zone inhibition measured after 18 hrs by CLSI disc diffusion method; assay type: functional
Procedure, shortened: (§1)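 Disc diffusion on Mueller-Hinton II agar. Compounds dissolved in DMSO. Strains stored at -80 °C and subcultured twice on tryptic soy agar before testing. Inhibition zones read after 35 °C, 18 h.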

[2] = system: Pseudomonas aeruginosa; experiment: Antibacterial activity against Pseudomonas aeruginosa ATCC 27853 measured after 18 hrs by CLSI broth dilution method; assay type: functional; conditions: ATCC 27853, 18 h
Procedure, shortened: (§2)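 Broth MIC in Mueller-Hinton II broth following CLSI, compounds dissolved in DMSO. Strains subcultured twice on tryptic soy agar before testing. Growth read after 35 °C, 18 h.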

[3] = Dissociation constant, pKa1 of compound in 0.1 M NaOH by potentiometric analysis; assay type: physicochemical
[4] = system: Meyerozyma guilliermondii; experiment: Antifungal activity against Candida guilliermondii IBA 155 assessed as decrease in fungal cell growth at 0.78 to 12.5 mg/L incubated for 24 hrs by CLSI broth dilution method; assay type: functional; conditions: IBA 155, 24 h
Procedure, shortened: (§3)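 Yeast broth dilution in RPMI 1640 with 2% glucose, compounds in DMSO. Yeasts pre-grown on Sabouraud dextrose agar. Growth read after 35 °C, 24 h.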

[5] = system: Pichia kudriavzevii; experiment: Antifungal activity against Candida krusei ATCC 6258 assessed as decrease in fungal cell growth at 0.78 to 12.5 mg/L incubated for 24 hrs by CLSI broth dilution method; assay type: functional; conditions: ATCC 6258, 24 h; procedure, shortened: as §3
[6] = system: Saccharomyces cerevisiae; experiment: Antifungal activity against Saccharomyces cerevisiae ATCC 9763 assessed as decrease in fungal cell growth at 0.78 to 12.5 mg/L incubated for 24 hrs by CLSI broth dilution method; assay type: functional; conditions: ATCC 9763, 24 h
Procedure, shortened: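 Yeast strain subcultured on Sabouraud dextrose agar for 24–48 h at 30 °C before testing. Compounds dissolved in DMSO.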

[7] = system: Candida albicans; experiment: Antifungal activity against Candida albicans ATCC 90028 assessed as diameter of zone inhibition incubated for 24 hrs by CLSI disc diffusion method; assay type: functional
Procedure, shortened: (§4)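 Yeast disc diffusion on Mueller-Hinton agar supplemented with 2% glucose and 0.5 mg/L methylene blue. Compounds in DMSO. Yeasts subcultured on Sabouraud dextrose agar before testing. Zones read after 35 °C, 24 h.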

[8] = system: Candida parapsilosis; experiment: Antifungal activity against Candida parapsilosis ATCC 22019 assessed as diameter of zone inhibition incubated for 24 hrs by CLSI disc diffusion method; assay type: functional; procedure, shortened: as §4
[9] = system: Candida tropicalis; experiment: Antifungal activity against Candida tropicalis IBA 171 assessed as diameter of zone inhibition incubated for 24 hrs by CLSI disc diffusion method; assay type: functional; procedure, shortened: as §4
[10] = system: Meyerozyma guilliermondii; experiment: Antifungal activity against Candida guilliermondii IBA 155 assessed as diameter of zone inhibition incubated for 24 hrs by CLSI disc diffusion method; assay type: functional; procedure, shortened: as §4
[11] = system: Pichia kudriavzevii; experiment: Antifungal activity against Candida krusei ATCC 6258 assessed as diameter of zone inhibition incubated for 24 hrs by CLSI disc diffusion method; assay type: functional; procedure, shortened: as §4
[12] = system: Staphylococcus aureus; experiment: Antibacterial activity against Staphylococcus aureus ATCC 6538P measured after 18 hrs by CLSI broth dilution method; assay type: functional; procedure, shortened: as §2
[13] = system: Staphylococcus epidermidis; experiment: Antibacterial activity against Staphylococcus epidermidis ATCC 12228 measured after 18 hrs by CLSI broth dilution method; assay type: functional; conditions: ATCC 12228, 18 h; procedure, shortened: as §2
[14] = system: Enterococcus faecalis; experiment: Antibacterial activity against Enterococcus faecalis ATCC 29212 measured after 18 hrs by CLSI broth dilution method; assay type: functional; conditions: ATCC 29212, 18 h; procedure, shortened: as §2
[15] = system: Staphylococcus epidermidis; experiment: Antibacterial activity against Staphylococcus epidermidis ATCC 12228 assessed as diameter of zone inhibition measured after 18 hrs by CLSI disc diffusion method; assay type: functional; procedure, shortened: as §1
[16] = system: Enterococcus faecium; experiment: Antibacterial activity against Enterococcus faecium ATCC 6057 assessed as diameter of zone inhibition measured after 18 hrs by CLSI disc diffusion method; assay type: functional; procedure, shortened: as §1
[17] = system: Bacillus subtilis; experiment: Antibacterial activity against Bacillus subtilis ATCC 6633 assessed as diameter of zone inhibition measured after 18 hrs by CLSI disc diffusion method; assay type: functional; procedure, shortened: as §1
[18] = system: Escherichia coli; experiment: Antibacterial activity against Escherichia coli ATCC 25922 measured after 18 hrs by CLSI broth dilution method; assay type: functional; conditions: ATCC 25922, 18 h; procedure, shortened: as §2
[19] = system: Klebsiella pneumoniae; experiment: Antibacterial activity against Klebsiella pneumoniae ATCC 13883 measured after 18 hrs by CLSI broth dilution method; assay type: functional; conditions: ATCC 13883, 18 h; procedure, shortened: as §2
[20] = system: Proteus mirabilis; experiment: Antibacterial activity against Proteus mirabilis ATCC 12453 measured after 18 hrs by CLSI broth dilution method; assay type: functional; conditions: ATCC 12453, 18 h; procedure, shortened: as §2
[21] = system: Acinetobacter baumannii; experiment: Antibacterial activity against Acinetobacter baumannii ATCC 19606 measured after 18 hrs by CLSI broth dilution method; assay type: functional; conditions: ATCC 19606, 18 h; procedure, shortened: as §2
[22] = system: Escherichia coli; experiment: Antibacterial activity against Escherichia coli ATCC 25922 assessed as diameter of zone inhibition measured after 18 hrs by CLSI disc diffusion method; assay type: functional; procedure, shortened: as §1
[23] = system: Enterobacter cloacae; experiment: Antibacterial activity against Enterobacter cloacae DSM 6234 assessed as diameter of zone inhibition measured after 18 hrs by CLSI disc diffusion method; assay type: functional; procedure, shortened: as §1
[24] = system: Pseudomonas aeruginosa; experiment: Antibacterial activity against Pseudomonas aeruginosa ATCC 27853 assessed as diameter of zone inhibition measured after 18 hrs by CLSI disc diffusion method; assay type: functional, organism-based; procedure, shortened: as §1
[25] = system: Acinetobacter baumannii; experiment: Antibacterial activity against Acinetobacter baumannii ATCC 19606 assessed as diameter of zone inhibition measured after 18 hrs by CLSI disc diffusion method; assay type: functional; procedure, shortened: as §1
[26] = system: Burkholderia cepacia; experiment: Antibacterial activity against Burkholderia cepacia ATCC 25416 assessed as diameter of zone inhibition measured after 18 hrs by CLSI disc diffusion method; assay type: functional; procedure, shortened: as §1
[27] = system: Bordetella bronchiseptica; experiment: Antibacterial activity against Bordetella bronchiseptica ATCC 4617 assessed as diameter of zone inhibition measured after 18 hrs by CLSI disc diffusion method; assay type: functional; procedure, shortened: as §1
[28] = system: Escherichia coli; experiment: Antibacterial activity against Escherichia coli ATCC 25922 assessed as fold reduction of MIC in presence of efflux pump inhibitor PAbetaN incubated for 18 hrs by CLSI broth microdilution method; assay type: functional
Procedure, shortened: (§5)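 MICs determined with and without PAβN at 50 mg/L in Mueller-Hinton broth containing 1 mM MgSO₄. 2-fold serial dilutions per CLSI. Fold change taken from the paired MICs after 35 °C, 18 h.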

[29] = system: Klebsiella pneumoniae; experiment: Antibacterial activity against Klebsiella pneumoniae ATCC 13883 assessed as fold reduction of MIC in presence of efflux pump inhibitor PAbetaN incubated for 18 hrs by broth microdilution method; assay type: functional; procedure, shortened: as §5
[30] = system: Proteus mirabilis; experiment: Antibacterial activity against Proteus mirabilis ATCC 12453 assessed as fold reduction of MIC in presence of efflux pump inhibitor PAbetaN incubated for 18 hrs by broth microdilution method; assay type: functional; procedure, shortened: as §5
[31] = system: Enterobacter cloacae; experiment: Antibacterial activity against Enterobacter cloacae DSM 6234 assessed as fold reduction of MIC in presence of efflux pump inhibitor PAbetaN incubated for 18 hrs by broth microdilution method; assay type: functional; procedure, shortened: as §5
[32] = system: Serratia marcescens; experiment: Antibacterial activity against Serratia marcescens ATCC 13880 assessed as fold reduction of MIC in presence of efflux pump inhibitor PAbetaN incubated for 18 hrs by broth microdilution method; assay type: functional; procedure, shortened: as §5
[33] = system: Acinetobacter baumannii; experiment: Antibacterial activity against Acinetobacter baumannii ATCC 19606 assessed as fold reduction of MIC in presence of efflux pump inhibitor PAbetaN incubated for 18 hrs by broth microdilution method; assay type: functional; procedure, shortened: as §5
[34] = system: Serratia marcescens; conditions: ATCC 13880

| MIC [2] | pKa [3] | MIC [4] | MIC [5] | MIC [6] | MIC [12] | MIC [13] | MIC [14] | MIC [18] | MIC [19] | MIC [20] | Compound | diameter of the inhibition zone (DIZ) [1] | diameter of the inhibition zone (DIZ) [7] | diameter of the inhibition zone (DIZ) [8] | diameter of the inhibition zone (DIZ) [9] | diameter of the inhibition zone (DIZ) [10] | diameter of the inhibition zone (DIZ) [11] | diameter of the inhibition zone (DIZ) [15] | diameter of the inhibition zone (DIZ) [16] | diameter of the inhibition zone (DIZ) [17] | other results |
| --- | --- | --- | --- | --- | --- | --- | --- | --- | --- | --- | --- | --- | --- | --- | --- | --- | --- | --- | --- | --- | --- |
| > 400 µg/mL | 5.2 | 400 µg/mL (≈ 1650 µM) | > 400 µg/mL | 100 µg/mL (≈ 413 µM) | 50 µg/mL (≈ 207 µM) | 100 µg/mL (≈ 413 µM) | 400 µg/mL (≈ 1650 µM) | > 400 µg/mL | > 400 µg/mL | > 400 µg/mL | C[Si]1(C)OB(O)c2c(C=O)cc(F)c(F)c21 | 21 mm | 11 mm | inactive | 11 mm | 12 mm | inactive | 28 mm | inactive | 18 mm | MIC [21]: 400 µg/mL (≈ 1650 µM); diameter of the inhibition zone (DIZ) [22]: inactive; diameter of the inhibition zone (DIZ) [23]: inactive; diameter of the inhibition zone (DIZ) [24]: inactive; diameter of the inhibition zone (DIZ) [25]: inactive; diameter of the inhibition zone (DIZ) [26]: inactive; diameter of the inhibition zone (DIZ) [27]: inactive; fold change (FC) [28]: 64; fold change (FC) [29]: 32; fold change (FC) [30]: 2; fold change (FC) [31]: 64; fold change (FC) [32]: 2; fold change (FC) [33]: 2; DIZ [34]: inactive |
| > 400 µg/mL | 7.3 | 25 µg/mL (≈ 128 µM) | 12.5 µg/mL (≈ 63.8 µM) | 1.56 µg/mL (≈ 7.97 µM) | 50 µg/mL (≈ 255 µM) | 50 µg/mL (≈ 255 µM) | 200 µg/mL (≈ 1020 µM) | 400 µg/mL (≈ 2040 µM) | > 400 µg/mL | > 400 µg/mL | C[Si]1(C)OB(O)c2ccc(F)cc21 | 29 mm | 13 mm | 11 mm | 11 mm | 15 mm | 11 mm | 26 mm | inactive | 14 mm | MIC [21]: 200 µg/mL (≈ 1020 µM); diameter of the inhibition zone (DIZ) [22]: inactive; diameter of the inhibition zone (DIZ) [23]: inactive; diameter of the inhibition zone (DIZ) [24]: inactive; diameter of the inhibition zone (DIZ) [25]: inactive; diameter of the inhibition zone (DIZ) [26]: inactive; diameter of the inhibition zone (DIZ) [27]: inactive; fold change (FC) [28]: 16; fold change (FC) [29]: 8; fold change (FC) [30]: 2; fold change (FC) [31]: 32; fold change (FC) [32]: 8; fold change (FC) [33]: 4; DIZ [34]: inactive |
